Screening data as filed in PubChem.
SENP6 block: SENP6 protease inhibitors, primary screen, biochemical, luminescence, uHTS. actives 1.8% (n = 330,000). inhibition, % at 10 µM. AID 2599, 2010. Sentrin-specific protease 6 (Homo sapiens), Q9GZR1. Recombinant SENP6 catalytic domain, aminoluciferin luminescence;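 active means inhibition above about 50% at the single tested dose, limit read from the data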;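 further: plate controls were DMSO wells with enzyme for no effect and DMSO wells lacking enzyme for full effect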
Target sequence (Q9GZR1 628-1112 limits assumed): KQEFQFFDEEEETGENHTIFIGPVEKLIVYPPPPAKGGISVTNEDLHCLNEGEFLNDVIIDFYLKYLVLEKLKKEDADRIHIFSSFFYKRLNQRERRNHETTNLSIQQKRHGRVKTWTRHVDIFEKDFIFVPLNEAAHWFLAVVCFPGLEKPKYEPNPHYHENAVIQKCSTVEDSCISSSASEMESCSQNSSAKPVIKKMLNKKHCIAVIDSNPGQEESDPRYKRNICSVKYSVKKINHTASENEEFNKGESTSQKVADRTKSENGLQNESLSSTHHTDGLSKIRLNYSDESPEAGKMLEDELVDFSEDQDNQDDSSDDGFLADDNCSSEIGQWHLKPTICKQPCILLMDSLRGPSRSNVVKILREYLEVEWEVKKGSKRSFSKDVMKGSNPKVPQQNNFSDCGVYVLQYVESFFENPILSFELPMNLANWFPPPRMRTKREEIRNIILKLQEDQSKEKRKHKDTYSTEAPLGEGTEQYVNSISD
SENP7 block: SENP7 protease inhibitors, primary screen, biochemical, luminescence, uHTS; actives 1.5% (n = 330,000); inhibition, % at 5 µM; recombinant SENP7, Z-RLRGG-aminoluciferin luminescence, 40 min; AID 434973, 2010; Sentrin-specific protease 7 (Homo sapiens), Q9BQF6;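 active means inhibition above about 50% at the single test dose, limit read from the data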;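 further: plate controls were DMSO with enzyme for no effect and no enzyme buffer wells for full effect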
SENP1 FRET inh: human SENP1 catalytic domain inhibitors, primary screen, biochemical, FRET, uHTS. inhibition, % at 10 µM. recombinant SENP1 catalytic domain, CyPet-SUMO1-YPet FRET cleavage. actives 0.21% (n = 360,000). Sentrin-specific protease 1 (Homo sapiens), Q9P0U3;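 active means inhibition at least 30% at 10 µM, raw YFP signal under a set limit, fluorescence ratio 0.5 to 1.5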;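 further: 0% = enzyme with DMSO and 100% = no enzyme wells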
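Controls: no-enzyme wells low, DMSO-plus-enzyme wells high control. Test system: human recombinant His6-tagged SENP1 catalytic domain enzyme. Reagent: SFCypet-SUMO1-SFYpet FRET protein substrate, 25 nM final. Doses: one dose per compound, 10 µM, 0.5% DMSO. Detection: FRET, CFP and YFP emission. Timing: 50 min reaction at room temperature.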
SENP8 block-1: SENP8 protease inhibitors, primary screen, biochemical, luminescence; purified SENP8, Z-RLRGG-aminoluciferin cleavage; inhibition, % at 10 µM; AID 2540, 2010; Sentrin-specific protease 8 (Homo sapiens), Q96LD8; actives 1.2% (n = 330,000); in the data active means inhibition above about 50%
Target sequence (Q96LD8 whole entry, looked up): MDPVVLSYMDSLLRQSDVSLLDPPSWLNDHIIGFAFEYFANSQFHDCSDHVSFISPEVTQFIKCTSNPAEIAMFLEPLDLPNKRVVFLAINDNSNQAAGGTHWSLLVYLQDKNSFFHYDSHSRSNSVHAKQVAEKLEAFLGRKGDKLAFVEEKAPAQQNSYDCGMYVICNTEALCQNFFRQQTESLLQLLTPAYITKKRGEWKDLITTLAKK
SENP8 block-2: human SENP8 protease inhibitors, primary screen, biochemical, fluorescence, Nedd8 protein substrate, uHTS; actives 0.64% (n = 360,000); AID 602440, 2012; recombinant SENP8; inhibition, % at 20 µM; Sentrin-specific protease 8 (Homo sapiens), Q96LD8; in the data active means inhibition mostly above about 40%, no sharp cut-off; inactive means mostly below about 27%
HSP90 refold inh: HSP90 inhibitors, primary screen, cell lysate, luminescence; inhibition, % at 5.6 µM; AID 1789, 2009; Rabbit reticulocyte lysate, luciferase refolding luminescence, 3 h; actives 0.91% (n = 290,000); Heat shock protein HSP 90 (rabbit reticulocyte lysate; luciferase refolding);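 active means inhibition above the screen-wide mean plus 3 SD, computed separately per campaign, cut at about 16% in these data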;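 further: 0% = DMSO wells and 100% = 60 µM geldanamycin wells; inhibitors lower the luminescence because luciferase stays unfolded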
SENP8 conf: SENP8 protease inhibitors, retest, confirmation, biochemical, luminescence, single concentration | actives 40% (n = 6,200) | shares compounds with SENP7 block | inhibition, % at 12.5 µM | Recombinant SENP8, Z-RLRGG-aminoluciferin luminescence, 60 min;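 active means mean inhibition across replicates above about 50%, limit read from the data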
SENP6 confirm: SENP6 protease inhibitors, confirmation, biochemical, luminescence, single concentration. shares compounds with SENP7 block. recombinant SENP6, Z-RLRGG-aminoluciferin luminescence. inhibition, % at 12.5 µM. actives 58% (n = 6,200)
SENP7 conf: SENP7 protease inhibitors, retest, confirmation, biochemical, luminescence, single concentration. inhibition, % at 12.5 µM. shares compounds with SENP7 block. recombinant SENP7, Z-RLRGG-aminoluciferin luminescence, 40 min. actives 69% (n = 6,200)
Casp3 SENP sel: caspase-3 protease inhibitors, confirmation, selectivity assay for SENP inhibitor project, biochemical, single concentration | purified caspase-3, Z-DEVD-aminoluciferin luminescence, 60 min | AID 488918, 2010 | shares compounds with SENP7 block | inhibition, % at 12.5 µM | actives 60% (n = 6,200);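 active means mean inhibition above about 50%, limit read from the data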;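 further: plate controls were enzyme with DMSO for no effect and wells without caspase-3 for full effect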
SENP luc ctr: counter-screen for SENP inhibitors: luminescence interference; Pre-incubated SENP8/Z-RLRGG-aminoluciferin, luciferase luminescence interference; inhibition, % at 12.5 µM; shares compounds with SENP7 block; actives 39% (n = 6,200);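 active means mean inhibition above about 50% when retested at one dose, limit read from the data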;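 further: plate controls were DMSO wells with completed reaction for no effect and substrate without enzyme for full effect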
* marks the source's active call; other numbers are inactive results. An excerpt weighted towards active compounds, which were near 2.9% of everything screened.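 How the source made its calls, unless noted: active means mean inhibition above about 50% in the one-dose retest (limit read from the data); inactive means the rest.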

For CC(C)=NOC(=O)c1ccc(-c2ccccc2)cc1 the results were SENP6 block 76.6*, SENP7 block 72.4*, SENP1 FRET inh -0.4, SENP8 block-1 57.9*, SENP8 block-2 28.6, HSP90 refold inh -3.3, SENP8 conf 75.0*, SENP6 confirm 75.9*, SENP7 conf 90.1*, Casp3 SENP sel 71.0* and SENP luc ctr 67.3*.
Screening Oc1cc(O)cc(/C=C/c2ccc(O)c(O)c2)c1 returned SENP6 block 64.6*, SENP7 block 44.7, SENP1 FRET inh -3.3, SENP8 block-1 44.1, SENP8 block-2 -383.7, SENP8 conf 63.2*, SENP6 confirm 71.0*, SENP7 conf 83.2*, Casp3 SENP sel 63.3* and SENP luc ctr 73.0*.
`O=C(COC(=O)Cc1n[nH]c(=O)c2ccccc12)Nc1c(Br)cc([N+](=O)[O-])cc1Br` gave SENP1 FRET inh 2.3 and SENP8 block-2 7.9.
For Cc1ccc(NC(=O)[C@@H]2O[C@H](CO)[C@H](O)[C@H](O)[C@H]2O)cc1C(F)(F)F the results were SENP1 FRET inh -2.2 and SENP8 block-2 10.1.
Screening CCOC(=O)c1ccc2nc(NC(=O)c3cccs3)sc2c1 returned SENP6 block 56.3*, SENP7 block 96.5*, SENP1 FRET inh -0.2, SENP8 block-1 91.7*, SENP8 block-2 -446.4, HSP90 refold inh 1.0, SENP8 conf -23.4, SENP6 confirm 49.8, SENP7 conf 86.1*, Casp3 SENP sel 51.3* and SENP luc ctr 13.7.
`CCOc1cc(Cl)c(CNCCCN2CCOCC2)cc1OC` gave SENP6 block 4.0, SENP7 block 11.5, SENP1 FRET inh 0.5, SENP8 block-1 -11.3, SENP8 block-2 8.3 and HSP90 refold inh 3.0.
C(=N\Nc1nc2ccccc2[nH]1)/c1cccs1 was read as SENP6 block 85.7*, SENP7 block 61.6*, SENP1 FRET inh -1.0, SENP8 block-1 59.2*, SENP8 block-2 -24.0, HSP90 refold inh -4.1, SENP8 conf 57.1*, SENP6 confirm 53.6*, SENP7 conf 66.9*, Casp3 SENP sel 51.9* and SENP luc ctr 64.8*.
Cc1ccc(C(=O)N(C)CCOc2ccccc2)cc1S(=O)(=O)N1CCCCC1 was read as SENP6 block -1.0, SENP7 block -1.5, SENP1 FRET inh -0.3, SENP8 block-1 -4.6 and SENP8 block-2 1.9.
For CCCS(=O)(=O)c1nc(S(=O)(=O)c2ccc(C)cc2)c(NCCN2CCOCC2)s1 the results were SENP6 block 103.6*, SENP7 block 6.1, SENP1 FRET inh -9.0, SENP8 block-1 5.2, SENP8 block-2 25.3, HSP90 refold inh -1.4, SENP8 conf 9.1, SENP6 confirm 1.7, SENP7 conf -6.2, Casp3 SENP sel -0.4 and SENP luc ctr -2.9.
For C#CCOCCOCCOCCNc1nc(N2CCN(C(=O)[C@H](C)n3cc(CCC(=O)O)nn3)CC2)nc(N2CCN(C(=O)[C@H](CCCCN)n3cc(CCCC)nn3)CC2)n1 the results were SENP1 FRET inh 3.6 and SENP8 block-2 10.5.
`O=C(Nc1ccc(OCc2ccccc2)cc1)Nc1ccccc1C(=O)NCCCN1CCOCC1` gave SENP6 block 95.1*, SENP7 block 97.2*, SENP1 FRET inh -1.5, SENP8 block-1 95.4*, SENP8 block-2 -4.3, HSP90 refold inh 0.8, SENP8 conf 98.5*, SENP6 confirm 99.5*, SENP7 conf 103.4*, Casp3 SENP sel 97.9* and SENP luc ctr 88.3*.
Screening Cc1cc(C(=O)CSc2nnnn2C)c(C)n1Cc1ccco1 returned SENP6 block 2.6, SENP7 block -2.3, SENP1 FRET inh 0.3, SENP8 block-1 -4.1, SENP8 block-2 9.2 and HSP90 refold inh 2.9.
For CC(Nc1cccc2ccccc12)C(=O)N/N=C/c1ccccn1 (stereo not drawn) the results were SENP6 block 81.2*, SENP7 block 45.4, SENP1 FRET inh -12.9, SENP8 block-1 84.8*, SENP8 block-2 18.4, HSP90 refold inh 2.6, SENP8 conf -9.2, SENP6 confirm 4.8, SENP7 conf -3.7, Casp3 SENP sel 1.3 and SENP luc ctr 3.5.
Screening CN(C)CCN(Cc1ccccc1)C(c1cc2ccccc2o1)c1nnnn1C(C)(C)C (stereo not drawn) returned SENP1 FRET inh -1.3 and SENP8 block-2 10.0.
`CC(=O)Nc1ccc(C(=O)COC(=O)c2cccs2)c(F)c1` gave SENP6 block 14.9, SENP7 block -0.1, SENP1 FRET inh 1.2, SENP8 block-1 -19.0 and SENP8 block-2 0.2.
`CC(C)(C)c1ccc(NC(=O)COC(=O)c2ccc([N+](=O)[O-])s2)cc1` gave SENP1 FRET inh -0.5, SENP8 block-2 20.4 and HSP90 refold inh 8.8.
Cc1ccc2nc(/C(C#N)=C/c3ccc(O)c(O)c3)[nH]c2c1 was read as SENP6 block 65.1*, SENP7 block 7.9, SENP1 FRET inh -36.9, SENP8 block-1 17.0, SENP8 block-2 -162.6, HSP90 refold inh -2.0, SENP8 conf 54.2*, SENP6 confirm 48.2, SENP7 conf 71.7*, Casp3 SENP sel 29.6 and SENP luc ctr 8.7.
`COc1cc(/C=C/c2ccc3cccc(O)c3n2)c(Br)cc1O` gave SENP6 block 84.2*, SENP7 block 76.8*, SENP1 FRET inh -24.1, SENP8 block-1 87.1*, SENP8 block-2 -218.6, HSP90 refold inh -1.5, SENP8 conf 63.4*, SENP6 confirm 86.3*, SENP7 conf 99.5*, Casp3 SENP sel 54.6* and SENP luc ctr 10.2.
